TRPN1 ag: zebrafish TRPN1 channel agonists, primary screen, cell-based, HEK293, calcium fluorescence; activation, % at 3 µM; actives 0.18% (n = 220,000); AID 1424, 2008; transient receptor potential cation channel N1 (TRPN1/NompC), Danio rerio; HEK293 zebrafish TRPN1-YFP, Fluo-8 calcium fluorescence; 100% = response to 87 µM carbachol;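 active means activation above its plate's cutoff, the mean activation of test wells on that plate plus 3 SD, cut at about 19% in these data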;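 further: 0% = DMSO alone and 100% = 87 µM carbachol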
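Assay system: Zebrafish TRPN1-YFP in HEK293 cells | Incubation: Dye loading 1 h at 37 °C, then 30 min room temperature | Measured by: Kinetic Fluo-8 fluorescence, ex 470-495, em 515-575 nm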
TRPML3 agonist: human TRPML3 channel agonists, primary screen, cell-based, HEK293 TRPML3-YFP, Fluo-8 calcium fluorescence, 3 µM; Mucolipin-3 (Homo sapiens), Q8TDD5; 100% = the carbachol control signal; activation, % at 3 µM; actives 0.29% (n = 220,000);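 active means activation above its plate's cutoff, the mean activation of the plate's test wells plus 3 SD, cut at about 12% in these data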;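 further: 0% = DMSO only wells and 100% = carbachol wells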
Target sequence (Q8TDD5 whole entry, looked up): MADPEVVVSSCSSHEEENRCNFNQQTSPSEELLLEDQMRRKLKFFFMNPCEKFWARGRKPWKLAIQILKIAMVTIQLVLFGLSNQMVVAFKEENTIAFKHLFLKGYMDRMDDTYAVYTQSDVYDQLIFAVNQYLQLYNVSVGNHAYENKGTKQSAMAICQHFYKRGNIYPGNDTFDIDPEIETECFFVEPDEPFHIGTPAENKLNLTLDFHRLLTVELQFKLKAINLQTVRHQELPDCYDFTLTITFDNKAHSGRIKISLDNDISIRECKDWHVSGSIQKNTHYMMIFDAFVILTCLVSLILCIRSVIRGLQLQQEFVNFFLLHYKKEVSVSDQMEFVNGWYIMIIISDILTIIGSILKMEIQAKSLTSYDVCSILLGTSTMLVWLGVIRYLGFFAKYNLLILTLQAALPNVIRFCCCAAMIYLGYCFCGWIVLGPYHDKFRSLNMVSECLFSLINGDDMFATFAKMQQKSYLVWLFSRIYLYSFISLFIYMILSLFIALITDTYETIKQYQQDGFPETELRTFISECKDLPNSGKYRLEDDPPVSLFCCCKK
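Material: HEK293 cells stably carrying human TRPML3-YFP; compound dosing: single dose, 3 µM final nominal compound, 0.3% DMSO final; incubation: 1-h 37 °C dye load, 5-s basal, 120-s post-compound reads; technique: Fluo-8 intracellular calcium fluorescence, excitation 470-495 nm, emission 515-575 nm; read-out basis: percent activation from peak-to-basal fluorescence ratio, scaled between DMSO and carbachol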
OXTR agonist: human OXTR agonists, primary screen, fluorescence, CHO-OTR cells, Fluo-8 calcium | Oxytocin receptor (Homo sapiens), P30559 | Fluo-8 calcium fluorescence; normalized: DMSO 0%, oxytocin 100% | activation, % at 3 µM | actives 0.32% (n = 320,000) | AID 2435, 2010;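 active means activation above the mean of all tested compounds plus 3 SD, cutoff set per screening run, cut at about 20% in these data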;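 further: peak over basal fluorescence ratio from a 100 s FLIPR kinetic read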
V1aR counter: agonists of human V1a receptor, primary screen, counter-screen for OXTR agonist project, fluorescence, CHO-V1R cells | activation, % at 3 µM | Vasopressin V1a receptor (Homo sapiens), P37288 | Fluo-8 calcium fluorescence, agonist mode; 0% DMSO, 100% 3 nM vasopressin | actives 0.25% (n = 320,000) | AID 2797, 2010;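 active means activation above the mean activation of all tested compounds plus 3 SD, per screening run, cut at about 20% in these data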;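 further: signal is peak over basal fluorescence ratio across a 100 second FLIPR read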
OXTR potentiator: human OXTR potentiators, primary screen, fluorescence, CHO-OTR cells, Fluo-8 calcium; AID 2445, 2010; Fluo-8 calcium fluorescence, potentiator mode; 0% = oxytocin EC15, 100% = EC100; Oxytocin receptor (Homo sapiens), P30559; activation, % at 3 µM; actives 0.061% (n = 320,000);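 active means activation above that plate's cutoff, the mean activation of tested compounds plus 3 SD, cut at about 6.6% in these data, passing the limit was not always enough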;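 further: 100% uses oxytocin at 75 nM as the full agonist control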
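Material: CHO-OTR cells, human receptor; compound dosing: single dose, 3.0 µM nominal final compound concentration; schedule: 6 min compound pre-incubation at room temperature, 100 s kinetic read; measured by: kinetic Fluo-8 calcium fluorescence; read-out basis: % activation vs EC15 and EC100 oxytocin; controls: EC15 oxytocin alone as 0%, 75 nM oxytocin as 100%; replicates: singlicate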
OXTR ag confirm: human OXTR agonists, confirmation, fluorescence, CHO-OTR cells, triplicate | actives 20% (n = 390) | Fluo-8 calcium fluorescence, agonist | shares compounds with OXTR agonist | activation, % at 3 µM;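 active means mean activation above about 20% derived from the earlier single-dose screen, limit read from the data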;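 further: peak over minimum fluorescence ratio per well during a 100 second FLIPR read; 0% = DMSO alone and 100% = oxytocin high control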
V1aR counter 3x: V1a receptor agonists, calcium signal, counter-screen for OXTR agonist project, triplicate, fluorescence, CHO-V1R cells | shares compounds with OXTR agonist | Fluo-8 calcium fluorescence | activation, % at 3 µM | actives 10% (n = 390) | AID 434991, 2010;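 active means mean activation over triplicate exceeds the hit threshold set in the earlier primary screen, cut at about 20% in these data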;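 further: peak over basal fluorescence ratio within a 100 second read; 0% = DMSO alone and 100% = 3 nM vasopressin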
An asterisk follows results filed as active; . = no result shown. Compounds with a hit are over-represented: about 0.58% of the library has one in this group of screens.

SMILES	TRPN1 ag	TRPML3 agonist	OXTR agonist	V1aR counter	OXTR potentiator	OXTR ag confirm	V1aR counter 3x
CCOC(=O)c1ccc2nc(NC(=O)C(C)C)sc2c1	-1	0	-1	-1	-3	.	.
COCCN(Cc1nc2ccccc2c(=O)[nH]1)C(=O)COc1cccc(C(C)=O)c1	.	.	0	0	-1	.	.
O=S(=O)(c1ccc(S(=O)(=O)N2CCCC2)cc1)N1CCCCC1	.	.	1	1	-4	.	.
CCCNC(=O)c1ccc2c(c1)nc(C)n2-c1cccc(Cl)c1	.	.	3	1	-2	.	.
COc1ccc(C(=O)/C=C/c2ccccc2)c(OC)c1	-1	0	-2	-2	-6	.	.
CC(C)C(NC(=O)c1ccco1)C(=O)NC1CCCCCC1 (stereo not drawn)	.	.	-1	4	-9	.	.
CC(=O)Nc1ccc(NC(=O)C(C)OC(=O)/C(C#N)=C/c2ccc(N(C)C)cc2)cc1 (stereo not drawn)	.	.	20*	16	-23	13	13
N#C/C(=C\c1ccncc1)c1nc2ccccc2[nH]1	0	1	.	.	.	.	.
O=C(CCc1cn(Cc2ccc(F)cc2)c2ccccc12)N1CCOCC1	.	.	20*	5	-24	-1	0
O=C(NC1CCCC1)C(c1cccs1)N(CC1CCCO1)C(=O)Cc1cccs1 (stereo not drawn)	1	0	20*	-1	-13	-1	1
COc1ccc(NS(=O)(=O)c2ccc(N3CCOCC3)c(N)c2)cc1	.	.	20*	12	-9	11	11
Cc1ccc(Cl)cc1N1CCN(CC(=O)Nc2ccc(CN3CCCCC3)cc2)CC1	14	9	28*	12	-14	19	13
CCCCC(=O)Nc1nc(C)c(C(C)=O)s1	0	0	0	0	5	.	.
CCCCCCCCCCCCCCCC[N+](C)(C)CC	.	.	21*	4	-9	21*	0
COc1cccc(OCC(O)CN2CCC(CN3C(=O)c4cccc5cccc(c45)C3=O)CC2)c1 (stereo not drawn)	1	1	3	1	-4	.	.
CO/N=C/c1ccc(N2CCN(C(=O)c3ccc(Cl)cc3Cl)CC2)c([N+](=O)[O-])c1	16	6	27*	17	-12	15	17
Cc1cccc(OCC(=O)Nc2ccncc2)c1C	.	.	20*	14	-25	10	9
COc1ccc(Cl)cc1NC(=O)NCC1CCN(Cc2cc(C)ccc2C)CC1	.	.	21*	18	-19	6	4
Cc1cccc(OCC(O)Cn2c(=N)n(Cc3ccccc3)c3ccccc32)c1 (stereo not drawn)	-1	-1	31*	18	-13	7	6
Oc1ccccc1CNc1cnc2ccccc2c1	3	1	22*	13	-14	13	13
O=C(CSc1nc2sccc2c(=O)[nH]1)N1CCN(c2ccccc2)CC1	.	.	-1	0	6	.	.
Fc1ccc(C2CCNCC2COc2ccc3c(c2)OCO3)cc1 (stereo not drawn)	.	.	12	3	-8	.	.
Nc1nonc1-n1nnc(C(=O)N/N=C/c2cccnc2)c1CSc1ccccc1	.	.	10	15	-7	.	.
COc1ccc(C(=O)N/N=C/c2sc3ccccc3c2O)cc1	4	1	10	7	-9	.	.
CC(=O)c1ccc(S(=O)(=O)Nc2ccc(C(=O)NCC(c3cccs3)N3CCOCC3)cc2)cc1 (stereo not drawn)	.	.	1	2	-8	.	.
SMILES	TRPN1 ag	TRPML3 agonist	OXTR agonist	V1aR counter	OXTR potentiator	OXTR ag confirm	V1aR counter 3x
Cc1c(NC(=S)NC(=O)Cc2ccccc2)cccc1C(=O)O	1	1	0	0	-4	.	.
CSC1=NSC2=NC(=O)/C(=C\c3coc4ccccc4c3=O)C(=N)N12	29*	15*	26*	18	-11	329*	488*
Cc1sc2ncnc(SCC(=O)N(C)C3CCS(=O)(=O)C3)c2c1C (stereo not drawn)	0	1	0	0	-21	.	.
Cc1cc(/C=C(\C#N)C(N)=O)c(C)n1-c1ccc(N2CCOCC2)c([N+](=O)[O-])c1	-1	1	23*	11	-6	12	19
COC(=O)c1ccc(CN(c2ccccc2Cl)S(C)(=O)=O)cc1	-2	0	-1	1	-8	.	.
COc1ccc(CN2CCC(n3nccc3NC(=O)c3cccc(F)c3)CC2)cc1O	.	.	0	1	3	.	.
Cc1cc(C)cc(OCC(O)CN2CCC(CN3C(=O)c4cccc5cccc(c45)C3=O)CC2)c1 (stereo not drawn)	.	.	25*	16	-11	3	1
COCCNC(=O)/C(C#N)=C/c1ccc(N2CCOCC2)o1	5	2	6	10	-6	.	.
O=C(Nc1ccc(OCc2ccccc2)cc1)c1ccccc1	-1	0	0	-1	-5	.	.
COc1cc(CNCC(O)c2ccccc2)ccc1OCc1ccc(Cl)nc1 (stereo not drawn)	2	1	20*	9	-12	10	3
Cc1cnc(NC(=O)Cc2ccc(Br)cc2)s1	.	.	-2	1	-5	.	.
COc1ccc(/C=C/C(=O)NC(=S)NNC(=O)c2cccs2)cc1	1	1	26*	17	-35	6	8
COc1ccc(C(CCN2CCCCC2)c2c(OC)cc(OC)c3c(-c4ccccc4)cc(=O)oc23)cc1 (stereo not drawn)	.	.	21*	16	-16	9	7
OC(c1cc(C(F)(F)F)nc2c(C(F)(F)F)cccc12)C1CCCCN1 (stereo not drawn)	.	.	24*	11	-16	9	8
O=C(c1ccccc1)c1ccc(C(=O)N2CCCC(C(F)(F)F)C2)cc1 (stereo not drawn)	.	.	-2	0	-15	.	.
CCCC(=O)c1ccc(N2CCN(C(=O)c3ccccc3Br)CC2)c(F)c1	7	4	20*	8	-20	6	7
C/C(=N/O)c1cc(C(C)(C)C)c(O)c(C(C)(C)C)c1	-1	0	21*	9	-12	-1	3
CCc1ccc(Nc2n[n+](-c3ccccc3)c(-c3ccc(N(CC)CC)cc3)s2)cc1	.	.	40*	17	-18	71*	101*
COc1ccc(C2C=C(c3ccccc3)Nc3nc(CCCO)nn32)cc1 (stereo not drawn)	0	0	-1	-1	-15	.	.
